The record followed here is ChEMBL document CHEMBL1147823, “Conformationally constrained analogues of diacylglycerol. 26. Exploring the chemical space surrounding the C1 domain of protein kinase C with DAG-lactones containing aryl groups at the sn-1 and sn-2 positions” (J Med Chem, 2006).

The target of experiment [1] is Protein kinase C alpha type (Homo sapiens, UniProt P17252). The experiment can be described thus: Displacement of [20-3H]PDBU from recombinant PKCalpha in presence of phosphatidylserine. The procedure, abridged:
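Competition binding with recombinant single-isozyme PKC-α as the target enzyme. Each ligand's ability to displace bound [20-³H]phorbol 12,13-dibutyrate was measured in the presence of phosphatidylserine. Ki values were derived from the competition, and both E- and Z-isomers were assayed.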

Experiment [2] addresses T1, Protein kinase C delta type (Homo sapiens, UniProt Q05655). The experiment can be described thus: Binding affinity to PKCdeltaC1b in presence of phospholipid.
Target sequence in this assay (Q05655 whole entry): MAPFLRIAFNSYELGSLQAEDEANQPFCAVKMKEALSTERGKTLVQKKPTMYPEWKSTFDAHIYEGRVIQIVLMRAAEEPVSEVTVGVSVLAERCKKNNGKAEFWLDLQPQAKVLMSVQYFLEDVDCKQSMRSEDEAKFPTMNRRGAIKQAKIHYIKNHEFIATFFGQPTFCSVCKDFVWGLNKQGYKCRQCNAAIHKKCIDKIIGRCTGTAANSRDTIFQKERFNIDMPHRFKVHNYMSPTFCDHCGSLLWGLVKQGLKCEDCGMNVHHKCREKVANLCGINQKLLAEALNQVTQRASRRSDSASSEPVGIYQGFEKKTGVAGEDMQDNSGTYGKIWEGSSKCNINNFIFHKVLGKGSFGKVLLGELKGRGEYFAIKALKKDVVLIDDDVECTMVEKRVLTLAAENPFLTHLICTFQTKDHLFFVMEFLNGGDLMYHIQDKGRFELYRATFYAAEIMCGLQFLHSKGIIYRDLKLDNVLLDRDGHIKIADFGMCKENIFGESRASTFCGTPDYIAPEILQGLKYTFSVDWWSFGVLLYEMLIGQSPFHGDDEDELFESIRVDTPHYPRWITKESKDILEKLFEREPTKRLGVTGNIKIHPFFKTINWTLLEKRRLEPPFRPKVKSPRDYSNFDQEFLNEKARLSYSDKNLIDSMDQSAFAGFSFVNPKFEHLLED
The target in experiment [3] is T1, Protein kinase C delta type. Kind of experiment: Binding affinity to PKCdeltaC1b in absence of phospholipid.
Target sequence in this assay (Q05655 whole entry): as above
For experiment [4] the target is unchanged. Kind of experiment: Ratio of binding affinity to PKCdeltaC1b in presence to absence of phospholipid.
Target sequence in this assay (Q05655 whole entry, looked up): as the sequence (Q05655 whole entry) above

For `CCCCCCCCC/C=C1/CC(CO)(COC(=O)C2CCCCC2)OC1=O` (stereo unspecified), the Ki (commonly the equilibrium dissociation constant of an inhibitor or competing ligand from its target) in experiment [1] was 0.005 µM.
The same measure, in the same setting: in the case of `CC(C)C(C/C=C1/CC(CO)(COC(=O)c2ccc(O)cc2)OC1=O)C(C)C` (stereo unspecified) it was 0.983 µM.
`COc1ccccc1C(=O)OCC1(CO)C/C(=C\CC(C(C)C)C(C)C)C(=O)O1` (stereo unspecified): the Ki in experiment [1] stood at 0.073 µM.
On the same count and under the same terms, the result for `COc1ccc(C(=O)OCC2(CO)C/C(=C/CC(C(C)C)C(C)C)C(=O)O2)cc1` (stereo unspecified) reads 0.018 µM; that for `CC(C)C(C/C=C1\CC(CO)(COC(=O)c2cccc(O)c2)OC1=O)C(C)C` (stereo unspecified), 0.67 µM.
For the molecule `COc1ccccc1C(=O)OCC1(CO)C/C(=C/CC(C(C)C)C(C)C)C(=O)O1` (stereo unspecified), in experiment [1], the Ki amounted to 0.023 µM.
Still for that read-out and setting: in the case of `COc1cccc(C(=O)OCC2(CO)C/C(=C\CC(C(C)C)C(C)C)C(=O)O2)c1` (stereo unspecified) it was 0.039 µM; in that of `CCCCCCCCC/C=C1/CC(CO)(COC(=O)c2ccccc2)OC1=O` (stereo unspecified), 0.009 µM.
On the same count and under the same terms, the result for `CC(C)C(C/C=C1\CC(CO)(COC(=O)c2ccccc2O)OC1=O)C(C)C` (stereo unspecified) reads 0.067 µM.
In the case of `CCCCCCC/C=C1/CC(CO)(COC(=O)CCc2ccccc2)OC1=O` (stereo unspecified), the Ki in experiment [1] stood at 0.014 µM.
As for `CC(C)C(CC(=O)OCC1(CO)C/C(=C\Cc2ccccc2)C(=O)O1)C(C)C` (stereo unspecified), the Ki in experiment [1] stood at 0.014 µM.
`CC(C)C(C/C=C1\CC(CO)(COC(=O)c2ccc(O)cc2)OC1=O)C(C)C` (stereo unspecified): the Ki came to 2.4 µM in experiment [1], 0.98 µM in experiment [2] and 16.9 µM in experiment [3]. In addition, in experiment [4], the Ratio Ki was found to be 17.
Take `CC(C)C(C/C=C1/CC(CO)(COC(=O)C2CCCCC2)OC1=O)C(C)C` (stereo unspecified): the Ki in experiment [1] came out at 0.008 µM.
On the same count and under the same terms, the result for `COc1ccc(C(=O)OCC2(CO)C/C(=C\CC(C(C)C)C(C)C)C(=O)O2)cc1` (stereo unspecified) reads 0.036 µM; that for `CCCCCCCC/C=C1\CC(CO)(COC(=O)Cc2ccccc2)OC1=O` (stereo unspecified), 0.044 µM; that for `CC(C)C(CC(=O)OCC1(CO)C/C(=C\c2ccccc2)C(=O)O1)C(C)C` (stereo unspecified), 0.012 µM.
Same read-out and setting: the result for `COc1cccc(/C=C2\CC(CO)(COC(=O)CC(C(C)C)C(C)C)OC2=O)c1` (stereo unspecified) reads 0.012 µM.
The same measure, in the same setting: in the case of `CC(C)C(C/C=C1\CC(CO)(COC(=O)c2ccccc2)OC1=O)C(C)C` (stereo unspecified) it was 0.028 µM; in that of `CCCCCCCCC/C=C1\CC(CO)(COC(=O)c2ccccc2)OC1=O` (stereo unspecified), 0.014 µM.
As for `CC(C)C(CC(=O)OCC1(CO)C/C(=C\c2ccccc2O)C(=O)O1)C(C)C` (stereo unspecified), the Ki in experiment [1] was determined as 0.022 µM.
Still for that read-out and setting: in the case of `CC(C)C(C/C=C1/CC(CO)(COC(=O)c2ccccc2O)OC1=O)C(C)C` (stereo unspecified) it was 0.03 µM.
The same measure, in the same setting: in the case of `COc1cccc(C(=O)OCC2(CO)C/C(=C/CC(C(C)C)C(C)C)C(=O)O2)c1` (stereo unspecified) it was 0.024 µM; in that of `COc1ccc(/C=C2\CC(CO)(COC(=O)CC(C(C)C)C(C)C)OC2=O)cc1` (stereo unspecified), 0.007 µM.
The same measure, in the same setting: the result for `CC(C)C(CC(=O)OCC1(CO)C/C(=C\CCc2ccccc2)C(=O)O1)C(C)C` (stereo unspecified) reads 0.009 µM; that for `CC(C)C(C/C=C1/CC(CO)(COC(=O)c2cccc(O)c2)OC1=O)C(C)C` (stereo unspecified), 0.406 µM; that for `CCCCCCCC/C=C1/CC(CO)(COC(=O)Cc2ccccc2)OC1=O` (stereo unspecified), 0.045 µM.
In the case of `COc1ccccc1/C=C1\CC(CO)(COC(=O)CC(C(C)C)C(C)C)OC1=O` (stereo unspecified), the Ki in experiment [1] amounted to 0.016 µM.
On the same count and under the same terms, the result for `CCCCCC/C=C1\CC(CO)(COC(=O)CCCc2ccccc2)OC1=O` (stereo unspecified) reads 0.027 µM; that for `CC(C)C(C/C=C1/CC(CO)(COC(=O)c2ccccc2)OC1=O)C(C)C` (stereo unspecified), 0.016 µM; that for `CCCCCCCCC/C=C1\CC(CO)(COC(=O)C2CCCCC2)OC1=O` (stereo unspecified), 0.009 µM.
`CC(C)C(CC(=O)OCC1(CO)C/C(=C\c2cccc(O)c2)C(=O)O1)C(C)C` (stereo unspecified): the Ki in experiment [1] is 0.017 µM.
The same measure, in the same setting: in the case of `CCCCCCC/C=C1\CC(CO)(COC(=O)CCc2ccccc2)OC1=O` (stereo unspecified) it was 0.018 µM.
Take `CC(C)C(CC(=O)OCC1(CO)C/C(=C\c2ccc(O)cc2)C(=O)O1)C(C)C` (stereo unspecified): the inhibition constant (Ki) in experiment [1] turned out to be 0.019 µM; in experiment [2], 0.0014 µM; in experiment [3], 0.17 µM. Besides, in experiment [4], the Ratio Ki is 121.
With `CCCCCC/C=C1/CC(CO)(COC(=O)CCCc2ccccc2)OC1=O` (stereo unspecified), the inhibitory constant (Ki) in experiment [1] came to 0.017 µM.
Still for that read-out and setting: in the case of `CC(C)C(C/C=C1\CC(CO)(COC(=O)C2CCCCC2)OC1=O)C(C)C` (stereo unspecified) it was 0.01 µM.
